Unmarked numbers belong to inactive results.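 How the source made its calls, unless noted: active means growth inhibition above 25% in both replicates, a cutoff set 3 SD above the mean; inconclusive means above 25% in only one replicate; inactive means the rest.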

One assay is described as follows: S. cerevisiae growth inhibition in permissive medium (OD615), pilot counter-assay for S. cerevisiae lifespan shortening project, permissive growth control (AID 705). Conditions: OD615, 24 h, at 10 µM, active compounds read high. The procedure, abridged: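 Timing: 24 h exposure, 30 °C / Material: Saccharomyces cerevisiae strain carrying genetically modified DeaD replicative-lifespan system / Signal: OD at 615 nm / Compound: 10 µM single dose, 0.25% DMSO / Medium: SC raffinose/galactose permissive medium / Evaluation: reduction in yeast growth (OD615)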
As to `Cc1cc2ncn(CC(O)COC3CCCCC3)c2cc1C` (stereo not given), the growth inhibition was -8.15%.

`CCOC(=O)c1sc(NC(=O)c2ccco2)nc1-c1ccccc1`: the growth inhibition is -1.62%.

On to `COc1ccc(S(=O)(=O)N2CCC(C(=O)Nc3cccc(Cl)c3)CC2)cc1OC`, for which the growth inhibition is -2.42%.

Regarding `Cc1cccc(N(C)c2cc(C)nc3ncnn23)c1`, the growth inhibition was 2.75%.

As to `CCOC(=O)C1CCCN(C(=O)Cn2sc3nc(C)cc(C)c3c2=O)C1` (stereo not given), the growth inhibition is 18.4%.

Take `CCc1ccc(NC(=O)CSc2nc3c(c(=O)n(C)c(=O)n3C)n2C)cc1`: the growth inhibition was 3.77%.

On to `COCCNC(=O)c1ccccc1NC(=O)C1COc2ccccc2O1` (stereo not given), for which the growth inhibition was -3.84%.

For the molecule `COc1ccc(S(=O)(=O)Cc2ccc(C(=O)N3CCc4ccccc4C3)o2)cc1`, the growth inhibition is -5.74%.

For `CC1Cc2ccccc2N1C(=O)Cn1cnc2ccccc2c1=O` (stereo not given), the growth inhibition is 3.42%.

For the molecule `Brc1cccc(-c2nc(-c3ccncc3)no2)c1`, the growth inhibition was -7.69%.

On to `COc1ccc(OC)c(NC(=O)NC2(C(F)(F)F)Oc3ccccc3O2)c1`, for which the growth inhibition was -4.07%.

For the molecule `CC(C)c1ccc(NC(=O)c2cccnc2)cc1`, the growth inhibition is -3.85%.

Regarding `Cc1ccc2oc3c(c(=O)c2c1)C(c1cccs1)N(CCCN(C)C)C3=O` (stereo not given), the growth inhibition is 2.01%.

Take `COc1ccc(CC(=O)N2CC3(C)CC2CC(C)(C)C3)cc1OC` (stereo not given): the growth inhibition was -8.12%.

In the case of `COc1ccc(C2C(C(=O)c3ccco3)=C(O)C(=O)N2Cc2cccnc2)cc1OC` (stereo not given), the growth inhibition was -4.18%.

On to `COc1ccc(OCC(=O)OCCN2C(=O)c3ccccc3C2=O)cc1`, for which the growth inhibition is 3.16%.

`COc1ccc(C2C(C(=O)NCC3CCCO3)c3cc(OC)c(OC)cc3C(=O)N2C)cc1OC` (stereo not given): the growth inhibition is -13.5%.

With `Cc1ccccc1CSc1nnc(-c2ccco2)n1Cc1ccco1`, the growth inhibition was 5.54%.

Consider `Cc1nc(CNS(=O)(=O)c2ccccc2F)cs1`, for which the growth inhibition is -2.92%.

Turning to `CC1CC(C(O)c2ccccn2)C(=O)C(C(O)c2ccccn2)C1` (stereo not given), the growth inhibition is 9.67%.

For the molecule `CCCC(c1c(C)n(C)n(-c2ccccc2)c1=O)c1c(C)n(C)n(-c2ccccc2)c1=O`, the growth inhibition was -9.58%.

For the molecule `CS(=O)(=O)N(Cc1ccc(C(=O)NCc2ccco2)cc1)c1ccccc1`, the growth inhibition was -6.5%.

For `CC(C)Cc1cc(C(=O)Nc2cc(Cl)ccc2Cl)no1`, the growth inhibition was -14.2%.

Consider `Cc1cc(F)ccc1S(=O)(=O)Nc1c(C)n(C)n(-c2ccccc2)c1=O`, for which the growth inhibition was 1.71%.

For `Cc1onc(-c2ccccc2)c1C(=O)Nc1cccc(C#N)c1`, the growth inhibition was -20.3%.

As for `O=C(c1ccccc1)c1ccc(OC(=O)N2CCOCC2)cc1`, the growth inhibition is -7.92%.

For `COC(=O)CN1C(=O)CC(C)(C)Sc2ccccc21`, the growth inhibition was -16.9%.

Regarding `Cc1cc(C)cc(N(CC(=O)NCc2ccco2)S(=O)(=O)c2c(C)noc2C)c1`, the growth inhibition was -22%.

In the case of `COc1ccc(C)cc1NC(=O)CSc1nnc(-c2ccc(OC)c(OC)c2)n1N`, the growth inhibition was 3.19%.

With `Cn1c(=O)oc2cc(S(=O)(=O)N3CCCc4ccccc43)ccc21`, the growth inhibition is -5.55%.

Take `CC(C)(C)NC(=O)c1ccc(NC(=O)C2COc3ccccc3O2)cc1` (stereo not given): the growth inhibition is -6.05%.

In the case of `CC1CCCC(C)N1c1nnc(N)s1` (stereo not given), the growth inhibition was 0.52%.

With `COc1ccc(-c2cc(N)n(S(=O)(=O)Cc3ccccc3)n2)c(OC)c1`, the growth inhibition was -2.75%.

As for `CC1CN(c2ncnc3c2cnn3-c2ccc(Cl)cc2)CC(C)O1` (stereo not given), the growth inhibition is -3.73%.

For the molecule `NS(=O)(=O)c1ccc(CCNC(=O)C2CCCN(S(=O)(=O)c3cccnc3)C2)cc1` (stereo not given), the growth inhibition is -8.75%.

As for `O=C(O)c1ccc(NS(=O)(=O)c2cccc3cccnc23)cc1`, the growth inhibition is -2.47%.

With `Cc1ccc(C(=O)Nc2nc3ccccc3n2CCN2CCCC2)cc1`, the growth inhibition is -11.4%.

As to `CC(C)c1nnc(NC(=O)CSc2ncn[nH]2)s1`, the growth inhibition is -14.4%.

In the case of `Cc1cc(C)c(NC(=O)C(C)(C)C)c(Cl)c1`, the growth inhibition was -6.4%.

Take `CCOc1ccc(Nc2cc(C)nc3nc(C)nn23)cc1`: the growth inhibition was -10.9%.

A short description of the next assay: S. cerevisiae growth inhibition in restrictive medium, OD615, pilot screen, restrictive growth control, yeast lifespan reduction project (AID 706;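 active means growth inhibition above a set limit, 3 SD over mean compound inhibition, in both replicates, cut at about 43% in these data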;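 further: modified DeaD lifespan yeast strain shifted to restrictive glucose medium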). Conditions: OD615, 48 h, at 10 µM, active compounds read high. Put shortly:
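System: Engineered S. cerevisiae DeaD strain | Detection: OD615 | Buffer or medium: CSMM-D glucose medium | Doses: 10 µM compound, 0.25% DMSO | Timing: 4 h pre-growth plus 48 h compound exposure, 30 °C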
`Cc1cc2ncn(CC(O)COC3CCCCC3)c2cc1C` (stereo not given): the growth inhibition is -2.2%.

As to `CCOC(=O)c1sc(NC(=O)c2ccco2)nc1-c1ccccc1`, the growth inhibition is -1.76%.

As for `COc1ccc(S(=O)(=O)N2CCC(C(=O)Nc3cccc(Cl)c3)CC2)cc1OC`, the growth inhibition is -2.81%.

`Cc1cccc(N(C)c2cc(C)nc3ncnn23)c1`: the growth inhibition was 3.99%.

`CCOC(=O)C1CCCN(C(=O)Cn2sc3nc(C)cc(C)c3c2=O)C1` (stereo not given): the growth inhibition is 29.4%.

Consider `CCc1ccc(NC(=O)CSc2nc3c(c(=O)n(C)c(=O)n3C)n2C)cc1`, for which the growth inhibition was -8%.

Regarding `COCCNC(=O)c1ccccc1NC(=O)C1COc2ccccc2O1` (stereo not given), the growth inhibition was -0.665%.

Consider `COc1ccc(S(=O)(=O)Cc2ccc(C(=O)N3CCc4ccccc4C3)o2)cc1`, for which the growth inhibition was -5.21%.

Consider `CC1Cc2ccccc2N1C(=O)Cn1cnc2ccccc2c1=O` (stereo not given), for which the growth inhibition is -17.3%.

Take `Brc1cccc(-c2nc(-c3ccncc3)no2)c1`: the growth inhibition is 7.9%.

With `COc1ccc(OC)c(NC(=O)NC2(C(F)(F)F)Oc3ccccc3O2)c1`, the growth inhibition was 0.635%.

As for `CC(C)c1ccc(NC(=O)c2cccnc2)cc1`, the growth inhibition was -12.2%.

As to `Cc1ccc2oc3c(c(=O)c2c1)C(c1cccs1)N(CCCN(C)C)C3=O` (stereo not given), the growth inhibition is 4.98%.

As for `COc1ccc(CC(=O)N2CC3(C)CC2CC(C)(C)C3)cc1OC` (stereo not given), the growth inhibition is -2.29%.

In the case of `COc1ccc(C2C(C(=O)c3ccco3)=C(O)C(=O)N2Cc2cccnc2)cc1OC` (stereo not given), the growth inhibition is 6.84%.

Regarding `COc1ccc(OCC(=O)OCCN2C(=O)c3ccccc3C2=O)cc1`, the growth inhibition was -3.81%.

As to `COc1ccc(C2C(C(=O)NCC3CCCO3)c3cc(OC)c(OC)cc3C(=O)N2C)cc1OC` (stereo not given), the growth inhibition is -13.4%.

On to `Cc1ccccc1CSc1nnc(-c2ccco2)n1Cc1ccco1`, for which the growth inhibition was 10.2%.

On to `Cc1nc(CNS(=O)(=O)c2ccccc2F)cs1`, for which the growth inhibition is 0.715%.

Consider `CC1CC(C(O)c2ccccn2)C(=O)C(C(O)c2ccccn2)C1` (stereo not given), for which the growth inhibition is -1.25%.

For the molecule `CCCC(c1c(C)n(C)n(-c2ccccc2)c1=O)c1c(C)n(C)n(-c2ccccc2)c1=O`, the growth inhibition is -13.4%.

`CS(=O)(=O)N(Cc1ccc(C(=O)NCc2ccco2)cc1)c1ccccc1`: the growth inhibition is -0.32%.

With `CC(C)Cc1cc(C(=O)Nc2cc(Cl)ccc2Cl)no1`, the growth inhibition is -0.125%.

`Cc1cc(F)ccc1S(=O)(=O)Nc1c(C)n(C)n(-c2ccccc2)c1=O`: the growth inhibition is 0.315%.

In the case of `Cc1onc(-c2ccccc2)c1C(=O)Nc1cccc(C#N)c1`, the growth inhibition was -6.79%.

Consider `O=C(c1ccccc1)c1ccc(OC(=O)N2CCOCC2)cc1`, for which the growth inhibition is 4.65%.

For `COC(=O)CN1C(=O)CC(C)(C)Sc2ccccc21`, the growth inhibition is -27.1%.

Take `Cc1cc(C)cc(N(CC(=O)NCc2ccco2)S(=O)(=O)c2c(C)noc2C)c1`: the growth inhibition is -17.1%.

For the molecule `COc1ccc(C)cc1NC(=O)CSc1nnc(-c2ccc(OC)c(OC)c2)n1N`, the growth inhibition is 14%.

`Cn1c(=O)oc2cc(S(=O)(=O)N3CCCc4ccccc43)ccc21`: the growth inhibition is -1.98%.

For the molecule `CC(C)(C)NC(=O)c1ccc(NC(=O)C2COc3ccccc3O2)cc1` (stereo not given), the growth inhibition is -6.04%.

In the case of `CC1CCCC(C)N1c1nnc(N)s1` (stereo not given), the growth inhibition is 30.8%.

With `COc1ccc(-c2cc(N)n(S(=O)(=O)Cc3ccccc3)n2)c(OC)c1`, the growth inhibition is -12.7%.

As for `CC1CN(c2ncnc3c2cnn3-c2ccc(Cl)cc2)CC(C)O1` (stereo not given), the growth inhibition was -8.06%.

Consider `NS(=O)(=O)c1ccc(CCNC(=O)C2CCCN(S(=O)(=O)c3cccnc3)C2)cc1` (stereo not given), for which the growth inhibition is -8.71%.

For the molecule `O=C(O)c1ccc(NS(=O)(=O)c2cccc3cccnc23)cc1`, the growth inhibition was 7.28%.

Turning to `Cc1ccc(C(=O)Nc2nc3ccccc3n2CCN2CCCC2)cc1`, the growth inhibition was -2%.

For the molecule `CC(C)c1nnc(NC(=O)CSc2ncn[nH]2)s1`, the growth inhibition is -13.9%.

For the molecule `Cc1cc(C)c(NC(=O)C(C)(C)C)c(Cl)c1`, the growth inhibition was 6.2%.

Regarding `CCOc1ccc(Nc2cc(C)nc3nc(C)nn23)cc1`, the growth inhibition is 5.96%.

Values taken from PubChem BioAssay.
